Assay results from different studies.
Lines come from different studies, so protocols differ.
ache: Acetylcholinesterase (ache, Electrophorus electricus, UniProt O42275)
STK17B: Serine/threonine-protein kinase 17B (STK17B, Homo sapiens, UniProt O94768)
STK32A: Serine/threonine-protein kinase 32A (STK32A, Homo sapiens, UniProt Q8WU08)
S1PR1: Sphingosine 1-phosphate receptor 1 (S1PR1, Homo sapiens, UniProt P21453)

Compound | target | test | test system | setting | quantity | value
COc1cc2c(cc1OC)C(=O)N(Cc1nccc3ccccc13)C2 | ache | enzyme activity, inhibitor | – | 1 µM | inhibition | -0.79%
O[C@@H]1[C@H](O)CO[C@H]1n1cnc2c(NCc3cccc(Cl)c3)nc(Cl)nc21 | Adenosine receptor A1 (ADORA1, Homo sapiens, UniProt P30542) | ligand displacement, radioligand | – | 10 µM, cell membranes | inhibition | 36%
FC(F)(F)Oc1cccc(-c2cnc3ccc(-c4ccncc4)nn23)c1 | Mitogen-activated protein kinase kinase kinase kinase 3 (MAP4K3, Homo sapiens, UniProt Q8IVH8) | enzyme activity, inhibitor, radiometric | – | 5 µM | activity vs control | 39%
c1cc(CN2CCOCC2)cc(Nc2ncc(C3CC3)c(NCCc3c[nH]cn3)n2)c1 | STK17B | enzyme activity, inhibitor, radiometric | – | 1 µM | remaining activity | 14%
COc1cc2c(cc1OC)C(=O)N(Cc1n[nH]c3ccccc13)C2 | ache | enzyme activity, inhibitor | – | 1 µM | inhibition | 5.12%
Cc1nn(CC(F)(F)F)cc1Nc1ncc(Br)c(NCc2ccc(S(N)(=O)=O)cc2)n1 | STK17B | enzyme activity, inhibitor, radiometric | – | 1 µM | remaining activity | 47%
CCCOc1ccc(OC)c(F)c1C(=O)c1ccc(C(=O)N[C@@H]2CNC[C@H]2NC(=O)c2ccc3[nH]ncc3c2)cc1 | RAC-gamma serine/threonine-protein kinase (AKT3, Homo sapiens, UniProt Q9Y243) | enzyme activity, inhibitor | – | 0.5 µM | remaining activity | 44%
Cn1c2c(c3ccc(Cl)c(Cl)c31)C(C#N)C1(CCOCC1)NC2=O (centres unmarked) | STK32A | thermal stability, DSF | – | 10 µM | ΔTm | -0.3 °C
O=C(NCCCNc1ccnc(Nc2cccc(NC(=O)N3CCCC3)c2)n1)C1CCC1 | STK17B | enzyme activity, inhibitor, radiometric | – | 1 µM | remaining activity | 17%
COc1nccc(CN2Cc3cc(OC)c(OC)cc3C2=O)n1 | ache | enzyme activity, inhibitor | – | 1 µM | inhibition | -0.39%
CC(C)(C)c1nc2c(s1)c1nc(N)ncc1c1ccc(NS(=O)(=O)c3c(F)cccc3F)c(F)c12 | Ribosomal protein S6 kinase beta-2 (RPS6KB2, Homo sapiens, UniProt Q9UBS0) | enzyme activity, inhibitor, radiometric | – | 1 µM | remaining activity | 90%
O=C(Nc1cccc(Nc2ncc(Br)c(NCCc3cnc[nH]3)n2)c1)N1CCCC1 | STK17B | enzyme activity, inhibitor, radiometric | – | 1 µM | remaining activity | 1%
Cn1c2c(Cl)c(Cl)ccc2c2cn[nH]c(=O)c21 | STK32A | thermal stability, DSF | – | 10 µM | ΔTm | -0.4 °C
Cc1nn(CC(F)(F)F)cc1Nc1ncc(C2CC2)c(NCc2ccc(S(N)(=O)=O)cc2)n1 | STK17B | enzyme activity, inhibitor, radiometric | – | 1 µM | remaining activity | 88%
CCCCCCCOc1ccc(CCC(N)(CO)COP(=O)(O)O)cc1C(F)(F)F (centres unmarked) | S1PR1 | calcium signal, agonist, fluorescence | – | – | Emax | 92%
COc1cc2c(cc1OC)C(=O)N(Cc1ccc(F)nc1)C2 | ache | enzyme activity, inhibitor | – | 1 µM | inhibition | -1.57%
O=C(NCCCNc1nc(Nc2cccc(CN3CCOCC3)c2)ncc1C1CC1)C1CCC1 | STK17B | enzyme activity, inhibitor, radiometric | – | 1 µM | remaining activity | 7%
CCc1cc(/C(C)=N/OCc2ccc(C3CCCCC3)c(C(F)(F)F)c2)ccc1CN1CC(C(=O)O)C1 | S1PR1 | calcium signal, agonist, fluorescence | HUVEC | – | Emax | 85%
COc1cc2c(cc1OC)C(=O)N(Cc1cnc3c(c1)OCCN3C)C2 | ache | enzyme activity, inhibitor | – | 1 µM | inhibition | 1.71%
N#Cc1ccc(/C=C/CN(CC[C@H](N)C(=O)O)C[C@H]2O[C@@H](n3cnc4c(N)ncnc43)[C@H](O)[C@@H]2O)cc1 | Histone-arginine methyltransferase CARM1 (CARM1, Homo sapiens, UniProt Q86X55) | enzyme activity, inhibitor | – | 1 µM | activity vs control | 100%
COc1cc2c(cc1OC)C(=O)N(Cc1ccc3ccccc3n1)C2 | ache | enzyme activity, inhibitor | – | 1 µM | inhibition | 3.28%
Cn1c2c(c3ccc(Cl)c(Cl)c31)C(C#N)C(C)(C)NC2=O (centres unmarked) | STK32A | thermal stability, DSF | – | 10 µM | ΔTm | -0.1 °C
O=C(NCCCNc1nc(Nc2cccc(NC(=O)N3CCCC3)c2)ncc1Br)C1CCC1 | STK17B | enzyme activity, inhibitor, radiometric | – | 1 µM | remaining activity | 0%
CC(C)(C)c1nc(-c2cccc(NS(=O)(=O)c3c(F)cccc3F)c2F)c(-c2ccnc(N)n2)s1 | Mitogen-activated protein kinase kinase kinase 21 (MAP3K21, Homo sapiens, UniProt Q5TCX8) | enzyme activity, inhibitor, radiometric | – | 1 µM | remaining activity | 92%
COc1cc2c(cc1OC)C(=O)N(CC1CCN(Cc3ccccn3)CC1)C2 | ache | enzyme activity, inhibitor | – | 1 µM | inhibition | 8.01%
Cc1nn(CC(F)(F)F)cc1Nc1ncc(C2CC2)c(NCCCNC(=O)C2CCC2)n1 | STK17B | enzyme activity, inhibitor, radiometric | – | 1 µM | remaining activity | 13%
